Test results as given in ChEMBL document CHEMBL3853270, “Influence of Birch Bark Triterpenes on Keratinocytes and Fibroblasts from Diabetic and Nondiabetic Donors” (2016).
Active and inactive are the calls of the source. The calls are words filed in the database; no cut-off is given here.

Columns and labels:
Format in all cases: functional
Fibroblast [1] = assay: Effect on chemokines related gene expression in diabetic adult human primary fibroblasts assessed as IL8 mRNA levels at 9.81 uM after 6 hrs by qPCR analysis
Keratinocyte [2] = assay: Effect on ECM related gene expression in non-diabetic adult human primary keratinocytes assessed as FBN1 mRNA levels at 9.81 uM after 6 hrs by qPCR analysis
Summary of the method: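 Primary keratinocytes from nondiabetic young and adult and diabetic adult donors; 400 000 cells per sample, 6 h exposure at 1.96 or 9.81 μM. RNA extracted and read on a high-throughput qPCR chip. Results are fold change versus 0.1% DMSO solvent control from 5−7 independent experiments over two donors per group, SD, one-way ANOVA with Bonferroni post-test.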

Fibroblast [3] = assay: Effect on antioxidant related gene expression in diabetic adult human primary fibroblasts assessed as SOD2 mRNA levels at 1.96 uM after 6 hrs by qPCR analysis
Fibroblast [4] = assay: Effect on antiinflammatory related gene expression in diabetic adult human primary fibroblasts assessed as SOCS3 mRNA levels at 9.81 uM after 6 hrs by qPCR analysis
Summary of the method: (§1)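 Primary dermal fibroblasts from one nondiabetic young, one nondiabetic adult and one diabetic adult donor; 320 000 cells per sample, 6 h at 1.96 or 9.81 μM. RNA measured on a high-throughput qPCR chip. Fold change versus 0.1% DMSO control, four independent experiments, SD, one-way ANOVA with Bonferroni post-test.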

Fibroblast [5] = assay: Effect on actin cytoskeleton in human diabetic primary fibroblasts assessed as formation of thin elongated cellular body at 10 nM after 2 hrs by rhodamine phalloidin-staining based fluorescence microscopic analysis
Summary of the method: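 Subconfluent cells on glass coverslips, collagen type I coated for fibroblasts; keratinocytes starved 2 days before stimulation. Exposure 2 h, then rhodamine-phalloidin staining (1:25 in PBS) and fluorescence microscopy. Controls were DMSO as solvent and PDGF (fibroblasts) or CNF1 (keratinocytes). Where used, p38-MAPK inhibitor LN 950 (100 nM) was added 30 min beforehand.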

Keratinocyte [6] = assay: Effect on growth factor related gene expression in diabetic adult human primary keratinocytes assessed as GDF15 mRNA levels at 9.81 uM after 6 hrs by qPCR analysis
Summary of the method: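 Primary human keratinocytes (nondiabetic young or adult, diabetic adult donors) were exposed to compound for 6 h, with 0.1% DMSO as solvent control. Total RNA came from 400 000 cells per sample and was assayed on a Fluidigm Biomark high-throughput qPCR chip. Results are fold change vs solvent control, from 2−4 independent experiments on two donors per group, with SD. Groups were compared by one-way ANOVA with Bonferroni post-test.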

[7] = Effect on wound healing activity in diabetic adult human primary fibroblasts assessed as upregulation of MIF protein levels at 1.96 uM after 24 hrs by bead-based suspension array analysis; details: Fibroblast
Fibroblast [8] = assay: Effect on pro-inflammatory related gene expression in non-diabetic adult human primary fibroblasts assessed as IL1R1 mRNA levels at 1.96 uM after 6 hrs by qPCR analysis
Fibroblast [9] = assay: Effect on antiinflammatory related gene expression in non-diabetic adult human primary fibroblasts assessed as SOCS3 mRNA levels at 1.96 uM after 6 hrs by qPCR analysis; summary of the method: as §1
Fibroblast [10] = assay: Effect on antiinflammatory related gene expression in diabetic adult human primary fibroblasts assessed as SOCS3 mRNA levels at 1.96 uM after 6 hrs by qPCR analysis; summary of the method: as §1
Fibroblast [11] = assay: Effect on pro-inflammatory related gene expression in non-diabetic young human primary fibroblasts assessed as IL6 mRNA levels at 9.81 uM after 6 hrs by qPCR analysis

Compound: C=C(C)[C@@H]1CC[C@]2(CO)CC[C@]3(C)[C@H](CC[C@@H]4[C@@]5(C)CC[C@H](O)C(C)(C)[C@@H]5CC[C@]43C)[C@@H]12 [BETULIN]
- fold change (FC) (Fibroblast [1]): 3.7
- fold change (FC) (Keratinocyte [2]): 0.7
- fold change (FC) (Fibroblast [3]): 2.2
- fold change (FC) (Fibroblast [4]): 1.4
- Activity (Fibroblast [5]): Active
- fold change (FC) (Keratinocyte [6]): 2.5
- Activity [7]: Active
- fold change (FC) (Fibroblast [8]): 4.8
- fold change (FC) (Fibroblast [9]): 24.4
- fold change (FC) (Fibroblast [10]): 2
- fold change (FC) (Fibroblast [11]): 55
